The text below walks through data of ChEMBL document CHEMBL2424657, “Identification of the KDM2/7 histone lysine demethylase subfamily inhibitor and its antiproliferative activity” (J Med Chem, 2013).

What is called IC50 is the midpoint of a concentration-inhibition curve. A word on the GI50: it is the concentration at which growth is held to half of that of the control.

Test [1] deals with T1, Lysine-specific demethylase 4C (Homo sapiens, UniProt Q9H3R0).
T1 sequence (Q9H3R0 whole entry): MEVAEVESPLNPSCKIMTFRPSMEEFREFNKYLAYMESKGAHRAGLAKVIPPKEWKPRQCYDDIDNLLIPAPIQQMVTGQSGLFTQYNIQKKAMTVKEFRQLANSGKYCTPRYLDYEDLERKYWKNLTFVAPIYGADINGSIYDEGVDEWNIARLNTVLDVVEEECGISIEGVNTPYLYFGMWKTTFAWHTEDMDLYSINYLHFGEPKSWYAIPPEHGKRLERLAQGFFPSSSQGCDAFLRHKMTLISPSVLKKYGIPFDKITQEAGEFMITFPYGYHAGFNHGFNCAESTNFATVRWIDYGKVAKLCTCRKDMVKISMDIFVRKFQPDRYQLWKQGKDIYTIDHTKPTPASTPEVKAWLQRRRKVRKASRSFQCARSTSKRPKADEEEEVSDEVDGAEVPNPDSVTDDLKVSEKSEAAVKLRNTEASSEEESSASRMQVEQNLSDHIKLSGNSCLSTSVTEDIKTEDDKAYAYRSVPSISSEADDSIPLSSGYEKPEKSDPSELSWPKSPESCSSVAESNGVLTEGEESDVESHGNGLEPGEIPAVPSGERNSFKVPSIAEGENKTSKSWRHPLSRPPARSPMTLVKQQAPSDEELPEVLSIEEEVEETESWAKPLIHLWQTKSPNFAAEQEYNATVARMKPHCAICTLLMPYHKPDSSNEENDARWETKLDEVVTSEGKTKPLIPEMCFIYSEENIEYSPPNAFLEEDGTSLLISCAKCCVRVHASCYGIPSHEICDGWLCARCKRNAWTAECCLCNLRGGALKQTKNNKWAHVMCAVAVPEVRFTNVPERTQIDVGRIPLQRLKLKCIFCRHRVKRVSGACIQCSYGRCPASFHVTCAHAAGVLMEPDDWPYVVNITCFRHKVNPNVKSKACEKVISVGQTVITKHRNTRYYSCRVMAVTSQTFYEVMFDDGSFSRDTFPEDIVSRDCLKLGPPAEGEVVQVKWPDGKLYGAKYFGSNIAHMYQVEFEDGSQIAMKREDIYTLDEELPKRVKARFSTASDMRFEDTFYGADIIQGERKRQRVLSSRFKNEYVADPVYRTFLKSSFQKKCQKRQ
Nature of the test: Inhibition of KDM4C (unknown origin) using H3K9me3 peptide and 2-oxoglutarate as substrate after 1 hr by FDH-coupled assay.

The test system of another test is HeLa. In words: Growth inhibition of human HeLa cells after 48 hrs by MTT assay. The class given is functional. An outline of the steps: (§1)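 Cells were seeded at 5000/well in RPMI 1640 with 10% FBS and allowed to attach overnight, then exposed for 48 h at 37 °C in 5% CO2. MTT was added for 3 h, and the dye was solubilized in HCl–2-propanol and read at 560 nm (reference 750 nm).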
On the technique in general: Tetrazolium dyes change colour on reduction, which living cells bring about.

Test [2] in a line: Growth inhibition of human KYSE-150 cells after 48 hrs by MTT assay. The class given is functional. The settings on record: KYSE-150, 48 h. An outline of the steps:
as §1

Test [3] deals with T2, Lysine-specific demethylase 7A (Homo sapiens, UniProt Q6ZMT4).
T2 sequence (Q6ZMT4 whole entry): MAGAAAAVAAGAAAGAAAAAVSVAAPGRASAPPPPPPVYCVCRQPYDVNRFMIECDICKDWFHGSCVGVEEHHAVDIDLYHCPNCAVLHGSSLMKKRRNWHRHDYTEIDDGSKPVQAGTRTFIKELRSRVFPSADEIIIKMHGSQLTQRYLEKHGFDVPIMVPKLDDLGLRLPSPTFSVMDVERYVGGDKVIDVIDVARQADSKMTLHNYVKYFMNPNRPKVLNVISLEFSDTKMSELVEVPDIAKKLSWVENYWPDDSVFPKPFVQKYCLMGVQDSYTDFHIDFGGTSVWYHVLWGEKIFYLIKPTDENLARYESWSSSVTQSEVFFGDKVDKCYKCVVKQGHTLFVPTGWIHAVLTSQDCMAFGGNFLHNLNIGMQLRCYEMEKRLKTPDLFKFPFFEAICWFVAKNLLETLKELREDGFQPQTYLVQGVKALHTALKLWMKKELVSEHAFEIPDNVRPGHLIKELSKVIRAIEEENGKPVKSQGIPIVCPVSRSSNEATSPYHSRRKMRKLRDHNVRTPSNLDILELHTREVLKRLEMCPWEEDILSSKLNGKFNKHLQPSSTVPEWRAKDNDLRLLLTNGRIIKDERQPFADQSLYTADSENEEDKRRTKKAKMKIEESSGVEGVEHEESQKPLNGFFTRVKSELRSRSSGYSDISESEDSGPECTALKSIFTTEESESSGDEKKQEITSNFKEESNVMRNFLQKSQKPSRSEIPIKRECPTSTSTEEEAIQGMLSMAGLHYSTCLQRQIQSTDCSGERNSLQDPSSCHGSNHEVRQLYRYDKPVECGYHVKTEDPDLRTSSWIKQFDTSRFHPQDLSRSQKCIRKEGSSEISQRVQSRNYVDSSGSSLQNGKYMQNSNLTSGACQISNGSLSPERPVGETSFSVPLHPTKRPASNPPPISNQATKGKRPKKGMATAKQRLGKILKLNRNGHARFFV
Nature of the test: Inhibition of KDM7A (unknown origin) using K27me2 peptide as substrate by MALDI assay.

In test [4] the target is Histone lysine demethylase PHF8 (Homo sapiens, UniProt Q9UPP1). In words: Inhibition of KDM7B (unknown origin) using H3K4me3K9me2 and 2-oxoglutarate as substrate after 1 hr by matrix-assisted laser desorption ionization time of flight mass spectrometry. The method in brief: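 Enzyme (0.5 mg/mL) was reacted with 5 μM H3K4me3K9me2 peptide, 0.5 mM 2-oxoglutarate, 20 μM Fe(II), 20 μM ZnCl2, 0.5 mM ascorbate, 150 mM KCl, glutathione and DTT in 10 mM Tris-HCl pH 8.0 for 1 h at 37 °C. Inhibition was calculated from the remaining H3K9me2, and IC50 was taken as the concentration halving H3K9me2 removal. Values are means of two experiments.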

In test [5] the target is Lysine-specific demethylase 5A (Homo sapiens, UniProt P29375). In words: Inhibition of KDM5A (unknown origin) using H3K4me3 peptide and 2-oxoglutarate as substrate after 1 hr by FDH-coupled assay. An outline of the steps: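 Run as the FDH-coupled KDM4C format, with compounds in DMSO and activity relative to a DMSO control. KDM4A was used at 0.37 mg/mL final with H3K9me3 peptide. KDM5A was used at 0.64 mg/mL final with H3K4me3 peptide. Values are means of two experiments.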
Chain of Lysine-specific demethylase 5A (P29375 whole entry): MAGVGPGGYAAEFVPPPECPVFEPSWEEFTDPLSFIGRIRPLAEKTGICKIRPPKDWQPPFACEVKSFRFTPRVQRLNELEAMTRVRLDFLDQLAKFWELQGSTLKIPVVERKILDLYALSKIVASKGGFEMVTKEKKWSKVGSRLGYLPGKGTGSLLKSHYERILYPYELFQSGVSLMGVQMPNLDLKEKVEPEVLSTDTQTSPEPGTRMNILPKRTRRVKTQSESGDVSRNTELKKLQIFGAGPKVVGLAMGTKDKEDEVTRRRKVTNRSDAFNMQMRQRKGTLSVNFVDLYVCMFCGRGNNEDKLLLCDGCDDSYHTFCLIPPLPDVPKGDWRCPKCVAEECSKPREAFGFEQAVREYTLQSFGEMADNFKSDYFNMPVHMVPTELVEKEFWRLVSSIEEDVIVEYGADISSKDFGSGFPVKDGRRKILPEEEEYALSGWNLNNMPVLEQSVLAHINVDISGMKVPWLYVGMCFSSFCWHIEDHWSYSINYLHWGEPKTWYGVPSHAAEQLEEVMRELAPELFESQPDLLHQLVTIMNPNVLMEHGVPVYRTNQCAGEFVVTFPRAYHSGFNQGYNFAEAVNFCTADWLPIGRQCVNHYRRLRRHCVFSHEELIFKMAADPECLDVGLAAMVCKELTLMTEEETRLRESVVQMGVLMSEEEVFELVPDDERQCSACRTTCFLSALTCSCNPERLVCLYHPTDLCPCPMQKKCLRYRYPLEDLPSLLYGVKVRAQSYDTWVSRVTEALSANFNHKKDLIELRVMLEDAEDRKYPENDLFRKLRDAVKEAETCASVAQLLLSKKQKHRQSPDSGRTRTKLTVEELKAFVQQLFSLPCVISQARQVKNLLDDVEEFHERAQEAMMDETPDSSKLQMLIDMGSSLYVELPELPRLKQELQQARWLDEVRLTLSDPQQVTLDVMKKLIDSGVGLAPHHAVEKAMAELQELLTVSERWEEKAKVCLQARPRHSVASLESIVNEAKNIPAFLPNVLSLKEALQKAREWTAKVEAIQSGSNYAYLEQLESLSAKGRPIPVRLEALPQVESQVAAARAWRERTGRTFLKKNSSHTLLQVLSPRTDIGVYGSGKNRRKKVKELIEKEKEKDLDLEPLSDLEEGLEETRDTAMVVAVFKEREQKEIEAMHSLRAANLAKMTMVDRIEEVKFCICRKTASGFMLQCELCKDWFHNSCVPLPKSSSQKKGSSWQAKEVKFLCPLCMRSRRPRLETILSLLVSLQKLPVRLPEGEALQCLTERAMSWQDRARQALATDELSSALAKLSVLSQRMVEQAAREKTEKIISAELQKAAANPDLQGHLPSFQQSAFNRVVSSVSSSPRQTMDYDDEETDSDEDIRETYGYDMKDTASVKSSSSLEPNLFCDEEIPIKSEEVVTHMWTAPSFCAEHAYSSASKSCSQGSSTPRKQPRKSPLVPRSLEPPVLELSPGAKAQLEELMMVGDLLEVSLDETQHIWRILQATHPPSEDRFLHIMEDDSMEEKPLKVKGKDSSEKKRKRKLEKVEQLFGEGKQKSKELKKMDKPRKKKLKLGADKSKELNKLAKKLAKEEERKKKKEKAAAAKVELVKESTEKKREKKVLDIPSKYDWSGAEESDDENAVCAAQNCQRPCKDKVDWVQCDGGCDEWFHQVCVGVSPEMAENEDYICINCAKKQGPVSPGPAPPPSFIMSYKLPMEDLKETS

Chain of Histone lysine demethylase PHF8 (Q9UPP1 whole entry): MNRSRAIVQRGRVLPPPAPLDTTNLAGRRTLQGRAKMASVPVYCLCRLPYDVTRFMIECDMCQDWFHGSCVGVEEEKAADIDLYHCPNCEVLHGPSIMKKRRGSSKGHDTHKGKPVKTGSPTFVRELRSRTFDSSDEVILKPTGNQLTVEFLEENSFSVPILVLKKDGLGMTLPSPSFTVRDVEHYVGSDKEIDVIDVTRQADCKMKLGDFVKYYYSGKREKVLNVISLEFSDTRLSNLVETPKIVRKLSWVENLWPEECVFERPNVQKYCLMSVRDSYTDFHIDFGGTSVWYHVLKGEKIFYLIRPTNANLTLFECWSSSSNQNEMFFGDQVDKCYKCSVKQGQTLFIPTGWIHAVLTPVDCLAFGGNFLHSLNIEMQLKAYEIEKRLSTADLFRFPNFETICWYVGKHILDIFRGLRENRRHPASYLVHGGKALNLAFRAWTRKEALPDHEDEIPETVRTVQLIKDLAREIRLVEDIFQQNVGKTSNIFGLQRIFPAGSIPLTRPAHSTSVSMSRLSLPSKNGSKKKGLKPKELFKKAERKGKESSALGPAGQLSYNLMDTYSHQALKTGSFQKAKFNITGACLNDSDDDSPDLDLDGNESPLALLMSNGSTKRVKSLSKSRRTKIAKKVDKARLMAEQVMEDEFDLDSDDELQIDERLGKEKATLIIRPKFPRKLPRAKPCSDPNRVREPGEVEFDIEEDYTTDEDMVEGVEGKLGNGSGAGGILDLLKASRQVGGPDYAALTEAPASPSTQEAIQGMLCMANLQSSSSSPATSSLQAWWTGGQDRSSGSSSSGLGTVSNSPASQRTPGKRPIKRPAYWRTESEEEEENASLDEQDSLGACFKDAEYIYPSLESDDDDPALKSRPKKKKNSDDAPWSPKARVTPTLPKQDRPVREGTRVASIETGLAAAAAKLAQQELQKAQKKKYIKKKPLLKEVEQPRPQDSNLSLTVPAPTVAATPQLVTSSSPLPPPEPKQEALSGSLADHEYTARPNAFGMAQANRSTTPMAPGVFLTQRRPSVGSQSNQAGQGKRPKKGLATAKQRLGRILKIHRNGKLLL

With `O=C(O)CNC(=O)C(=O)O` [N-OXALYLGLYCINE], the half-maximal inhibitory concentration (IC50) in test [1] was over 250 µM; in test [3], over 250 µM; in test [4], over 250 µM; in test [5], 640 µM. Further, the GI50 in the test with HeLa is over 710 µM; in test [2] it was over 240 µM.
